In the array DNA melting data of Ke et al. (doi:10.1101/2024.01.08.574731):

Assays:
[1] = melting temperature; fluorescence melt of hairpins on a sequencing array, two-state fit, raised by 9.35 °C to match UV melts; conditions: sodium 0.088 M
Method in brief: (§1)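 To match UV melts, fitted temperatures were raised by 9.35 °C. These fits were bootstrapped two-state models that gave melting temperature and folding enthalpy, combined by inverse variance over four replicates. The input was normalised Cy3 fluorescence of library hairpins with annealed Cy3 and quencher oligos on a sequenced MiSeq flow cell, imaged in 50 mM Na-HEPES pH 8.0, 25 mM NaCl in 2.5 °C steps up to 60 °C.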

[2] = folding enthalpy; higher = less favourable; fluorescence melt of hairpins on a sequencing array, two-state fit; conditions: sodium 0.088 M
Method in brief: as §1

Sequence | Tm [1] | folding enthalpy [2]
GGCTCCGAAAGGACAGCC ((((((....)))..))) | 50.6 °C | -23.1 kcal/mol
GGCTCCGAAAGGACTGCC ((((((....)))..))) | 47.6 °C | -19.1 kcal/mol
GGCTCCGAAAGGAGTGCC ((((((....)))..))) | 50 °C | -14.5 kcal/mol
GGCTCCGGAAACGAAGCC ((((.((....)).)))) | 50.7 °C | -40.4 kcal/mol
GGCTCCGGAAACGGGGCC (((.(((....))).))) | 67.5 °C | -50.7 kcal/mol
GGCTCTCGAAAGAGGGCC (((.(((....))).))) | 64.7 °C | -39.3 kcal/mol
GGCTCTGCGAAAGCAGCC (((..(((....)))))) | 40.6 °C | -9.66 kcal/mol
GGCTCTGGAAACAGAACC ((.((((....)))).)) | 42.3 °C | -35.1 kcal/mol
GGCTCTGGAAACAGAGTC (.(((((....))))).) | 52.8 °C | -35.7 kcal/mol
GGCTCTTCGAAAGAAGCC (((..(((....)))))) | 37.6 °C | -16.3 kcal/mol
GGCTGAGAAATCAGCC ((((((....)))))) | 65.7 °C | -34.3 kcal/mol
GGCTGCCGAAAGGCCGCC (((.(((....))).))) | 65 °C | -18.5 kcal/mol
GGCTGCGAAAGCAAGGCC ((((((....)))..))) | 55.8 °C | -18.5 kcal/mol
GGCTGCGGAAACGCAACC ((.((((....)))).)) | 54.7 °C | -22.3 kcal/mol
GGCTGCGGAAACGCGGTC (.(.(((....))).).) | 53.1 °C | -28.7 kcal/mol
GGCTGCGGAAACGTGGCC (((..((....))..))) | 56.5 °C | -45.6 kcal/mol
GGCTGGGGAAACCTAGCC ((((.((....)).)))) | 56.2 °C | -42.8 kcal/mol
GGCTGGTCGAAAGACGCC (((..(((....)))))) | 52.1 °C | -27 kcal/mol
GGCTGTGGAAACATAGCC ((((.((....)).)))) | 53.5 °C | -43.4 kcal/mol
GGCTGTGGAAACATGGCC (((..((....))..))) | 49.5 °C | -32.6 kcal/mol
GGCTGTGGAAACGTAGCC ((((..(....)..)))) | 48.9 °C | -29.9 kcal/mol
GGCTTAACGAAAGTTGCC (((..(((....)))))) | 45.5 °C | -21.8 kcal/mol
GGCTTAGAAATAAGCC ((((((....)))))) | 55.4 °C | -33.4 kcal/mol

Sequence | Tm [1] | folding enthalpy [2]
GGCTTCCCGAAAGGGGCC (((..(((....)))))) | 48.2 °C | -17.7 kcal/mol
GGCTTCCGAAAGGACGCC (((.(((....))).))) | 57.2 °C | -42 kcal/mol
GGCTTCGAAAGAATAGCC ((((((....)))..))) | 45.3 °C | -27.6 kcal/mol
GGCTTCGGAAACGAAGTC (.(((((....))))).) | 53.5 °C | -30.1 kcal/mol
GGCTTGCGAAAGCAGCC (((.(((....)))))) | 65.3 °C | -29.1 kcal/mol
GGCTTGCGAAAGCAGGCC (((.(((....))).))) | 69.2 °C | -31.3 kcal/mol
GGCTTGCGAAAGCATGCC (((.(((....))).))) | 66.6 °C | -31.4 kcal/mol
GGCTTGGGAAACCAAACC ((.((((....)))).)) | 41 °C | -27.8 kcal/mol
GGCTTGGGAAACCAAGTC (.(((((....))))).) | 52.4 °C | -29.4 kcal/mol
GGCTTTCGAAAGAAGGCC (((.(((....))).))) | 56.7 °C | -40.9 kcal/mol
GGCTTTCGAAAGAATGCC (((.(((....))).))) | 54.8 °C | -41 kcal/mol
GGCTTTGGAAACGAAGCC (((((.(....).))))) | 54 °C | -43.6 kcal/mol
GGGAAAGGAAACTTCCCC (((.(((....))).))) | 36.8 °C | -23.3 kcal/mol
GGGAAAGGAAACTTTCCC (((((((....))))))) | 57.7 °C | -47 kcal/mol
GGGAACCCGAAAGGGCCC (((..(((....)))))) | 45.9 °C | -15.4 kcal/mol
GGGAACGAAAGTTAACCC ((((((....)))..))) | 35.1 °C | -19.8 kcal/mol
GGGAACGAAAGTTACCC ((((((....))).))) | 53.8 °C | -30 kcal/mol
GGGAACGAAAGTTAGCCC ((((((....)))..))) | 33.1 °C | -17.2 kcal/mol
GGGAACGAAAGTTATCCC ((((((....)))..))) | 36.6 °C | -23.3 kcal/mol
GGGAACGAAAGTTCGCCC ((((((....)))..))) | 46.4 °C | -14.8 kcal/mol
GGGAAGAAATTCCC (((((....))))) | 44.6 °C | -19.9 kcal/mol
GGGAAGCGAAAGCTCCCC (((.(((....))).))) | 61.5 °C | -21.7 kcal/mol
GGGAAGGGAAACCTCCCC (((.(((....))).))) | 45.2 °C | -21.6 kcal/mol
